How the values were obtained:
Bos taurus = species: Bos taurus; experiment: Displacement of [3H]Ro15-1788 from GABAA receptor in bovine cerebral cortex membranes at 10 uM after 90 mins by liquid scintillation counting method relative to control; assay type: cell membranes; details: Membrane
Method in brief: (§1)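 Bovine cerebral cortex membranes in 50 mM tris-citrate pH 7.4, with displacement of specific [3H]flumazenil binding. Single-point screen at 10 μM gives % inhibition. Where inhibition exceeds 80%, at least six concentrations tested and Ki derived by iterative curve fitting and the Cheng-Prusoff equation. Five experiments, each in triplicate; mean ± SEM.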

Mus musculus [1] = experiment: Anxiolytic-like activity in Swiss albino mouse assessed as persistent time in light box at 100 mg/kg, ip administered 40 mins prior to testing by light dark box test (131.9 +/- 6.5 secs); assay type: functional
[2] = Displacement of [3H]Ro15-1788 from GABAA receptor in bovine cerebral cortex membranes after 90 mins by liquid scintillation counting method; assay type: cell membranes, Bos taurus, Membrane; method in brief: as §1
Mus musculus [3] = experiment: Anxiolytic-like activity in Swiss albino mouse assessed as persistent time in light box at 30 mg/kg, po administered 30 mins prior to testing by light dark box test (131.9 +/- 6.5 secs); assay type: functional
Rattus norvegicus [4] = experiment: Antihyperalgesic activity in Sprague-Dawley rat peripheral mononeuropathy model assessed as ipsilateral paw pressure at 10 mg/kg, po after 30 mins by analgesimeter (41.7 +/- 3.6 g); assay type: functional
Mus musculus [5] = experiment: Effect on licking latency time in Swiss albino mouse at 30 mg/kg, po after 15 mins by hot plate test (reference value: 18.3 +/- 1.1 secs); assay type: ADME, organism-based; details: in vivo, 0.25 h
Mus musculus [6] = experiment: Antihyperalgesic activity in streptozotocin-induced Swiss albino mouse hyperalgesia model assessed as licking latency time at 30 mg/kg, po after 60 mins by hot plate test (reference value: 9.6 +/- 0.9 secs); assay type: functional
NSC = experiment: Cytotoxicity against human H9-derived neural stem cells assessed as effect on cell viability at 1 to 1000 nM after 72 hrs by MTS assay; assay type: cell-based; details: 1 µM
Method in brief: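 Neural stem cells derived from H9 were grown on polyornithine/laminin and differentiated for 7 days in serum-free Neurobasal with 2% B-27, 2 mM L-glutamine and 5 μM retinoic acid. Cells then exposed 72 h to 1 nM-1 μM compound. MTS absorbance read at 490, background subtracted, expressed as % of untreated cells. Three independent experiments, each in triplicate.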

Mus musculus [7] = experiment: Anxiolytic-like activity in Swiss albino mouse assessed as persistent time in light box at 1 mg/kg, po administered 30 mins prior to testing by light dark box test (131.9 +/- 6.5 secs); assay type: functional
Mus musculus [8] = experiment: Anxiolytic-like activity in Swiss albino mouse assessed as persistent time in light box at 10 mg/kg, po administered 30 mins prior to testing by light dark box test (131.9 +/- 6.5 secs); assay type: functional
Rattus norvegicus [9] = experiment: Antihyperalgesic activity in Sprague-Dawley rat peripheral mononeuropathy model assessed as ipsilateral paw pressure at 30 mg/kg, po after 30 mins by analgesimeter (41.7 +/- 3.6 g); assay type: functional
Rattus norvegicus [10] = experiment: Effect on pain threshold in contralateral paw in Sprague-Dawley rat peripheral mononeuropathy model at 30 mg/kg, po; assay type: ADME, organism-based; details: in vivo
Mus musculus [11] = experiment: (§2) Reversal of scopolamine-induced amnesic effect in Swiss albino mouse assessed as retention session latency time at 30 mg/kg, po administered 30 mins followed by establishment of training session and immediate addition of scopolamine post session by passive-avoidance test (reference value: 46.3 +/- 7.5 secs); assay type: functional
Method in brief: (§3)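 Male Swiss albino mice, 8 per group, step-through passive avoidance. Compound given p.o. in 1% carboxymethylcellulose 30 min before training. Scopolamine 1.5 mg/kg in saline given i.p. immediately after training. Punishment on entering the dark compartment is a fall into 10 °C water. Latencies measured at training and at retention 24 h later (max 120 s).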

Mus musculus [12] = experiment: Amnesic effect in Swiss albino mouse assessed as retention session latency time at 30 mg/kg, po administered 30 mins prior to testing by passive-avoidance test (reference value: 98.4 +/- 8.8 secs); assay type: ADME, organism-based; details: in vivo
Mus musculus [13] = experiment: Antihyperalgesic activity in streptozotocin-induced Swiss albino mouse hyperalgesia model assessed as licking latency time at 30 mg/kg, po after 45 mins by hot plate test (reference value: 10.9 +/- 0.8 secs); assay type: functional
Mus musculus [14] = experiment: as §2, with “as training” for “as retention”, “at 10” for “at 30”, “value: 15.9” for “value: 46.3”, “+/- 3” for “+/- 7.5”; assay type: functional; method in brief: as §3
Mus musculus [15] = experiment: Anticonvulsant activity in Swiss albino mouse assessed as protection against subcutaneous pentylenetetrazole-induced seizures at 30 mg/kg, po administered 30 mins followed by pentylenetetrazole challenge measured over 30 mins relative to control; assay type: functional
Method in brief: (§4)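 Male Swiss albino mice, 6 per group. Compound given p.o. in 1% carboxymethylcellulose. Pentylenetetrazole 90 mg/kg in saline given s.c. 30 min later. Occurrence of clonic generalized convulsions noted over 30 min. Result expressed as % protection, with the vehicle group taken as 0%.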

Mus musculus [16] = experiment: Effect on explorative activity in Swiss albino mouse at 30 mg/kg, po measured over 5 mins by […] test; assay type: ADME, organism-based; details: in vivo
Method in brief: (§5)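 Male Swiss albino mice, 8 per group, hole-board: a 40 cm square with 16 holes. Compound given 30 min before the test. Each mouse explores freely for 5 min. Photobeam counts across quadrants give locomotor activity; photocells in the holes give the number of hole inspections.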

Mus musculus [17] = experiment: Anticonvulsant activity in Swiss albino mouse assessed as protection against subcutaneous pentylenetetrazole-induced seizures at 100 mg/kg, po administered 30 mins followed by pentylenetetrazole challenge measured over 30 mins relative to control; assay type: functional; method in brief: as §4
Mus musculus [18] = experiment: Anxiolytic-like activity in Swiss albino mouse assessed as persistent time in light box at 30 mg/kg, po administered 30 mins prior to testing in presence of GABAA receptor antagonist flumazenil by light dark box test (131.9 +/- 6.5 secs); assay type: functional
Mus musculus [19] = experiment: Effect on licking latency time in Swiss albino mouse at 30 mg/kg, po after 60 mins by hot plate test (reference value: 17.9 +/- 1.1 secs); assay type: ADME, organism-based; details: in vivo, 1 h
Mus musculus [20] = experiment: Effect on motor coordination in Swiss albino mouse at 30 mg/kg, po measured over 30 secs at 15 to 60 mins post drug administration by rota rod test; assay type: ADME, organism-based; details: in vivo
Method in brief: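 Male Swiss albino mice, 8 per group. Oral dose in 1% carboxymethylcellulose. Rota rod turning at 16 r.p.m. Falls from the rod counted over 30 s, measured before dosing and every 15 min up to 60 min after.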

Rattus norvegicus [21] = experiment: Antihyperalgesic activity in Sprague-Dawley rat peripheral mononeuropathy model assessed as ipsilateral paw pressure at 10 mg/kg, po after 15 mins by analgesimeter (33.7 +/- 3.2 g); assay type: functional
Rattus norvegicus [22] = experiment: Antihyperalgesic activity in Sprague-Dawley rat peripheral mononeuropathy model assessed as ipsilateral paw pressure at 30 mg/kg, po after 45 mins by analgesimeter (36.9 +/- 3.8 g); assay type: functional
Mus musculus [23] = experiment: Effect on licking latency time in Swiss albino mouse at 30 mg/kg, po after 45 mins by hot plate test (reference value: 18 +/- 0.9 secs); assay type: ADME, organism-based; details: in vivo, 0.75 h
Mus musculus [24] = experiment: Antihyperalgesic activity in streptozotocin-induced Swiss albino mouse hyperalgesia model assessed as licking latency time at 30 mg/kg, po after 30 mins by hot plate test (reference value: 10.2 +/- 0.8 secs); assay type: functional
Mus musculus [25] = experiment: Antihyperalgesic activity in streptozotocin-induced Swiss albino mouse hyperalgesia model assessed as licking latency time at 30 mg/kg, po after 15 mins by hot plate test (reference value: 9.4 +/- 1.1 secs); assay type: functional
Mus musculus [26] = experiment: Anticonvulsant activity in Swiss albino mouse assessed as protection against subcutaneous pentylenetetrazole-induced seizures at 10 mg/kg, po administered 30 mins followed by pentylenetetrazole challenge measured over 30 mins relative to control; assay type: functional
Method in brief: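 Male Swiss albino mice (23-30 g), 6 per group. Test drug suspended in 1% carboxymethylcellulose, given orally 30 min before PTZ 90 mg/kg s.c. (saline). Clonic generalized convulsions recorded over 30 min. Result expressed as % protection versus vehicle-treated animals (0% protection).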

Rattus norvegicus [27] = experiment: Antihyperalgesic activity in Sprague-Dawley rat peripheral mononeuropathy model assessed as ipsilateral paw pressure at 30 mg/kg, po after 15 mins by analgesimeter (33.7 +/- 3.2 g); assay type: functional
Mus musculus [28] = experiment: Effect on licking latency time in Swiss albino mouse at 30 mg/kg, po after 30 mins by hot plate test (reference value: 18.8 +/- 1.2 secs); assay type: ADME, organism-based; details: in vivo, 0.5 h
Mus musculus [29] = experiment: as §2, with “training” for “retention”, “15.9” for “46.3”, “3” for “7.5”; assay type: functional; method in brief: as §3
Mus musculus [30] = experiment: as §2, with “at 10” for “at 30”; assay type: functional; method in brief: as §3
Mus musculus [31] = experiment: Amnesic effect in Swiss albino mouse assessed as training session latency time at 30 mg/kg, po administered 30 mins prior to testing by passive-avoidance test (reference value: 14.1 +/- 3.4 secs); assay type: ADME, organism-based; details: in vivo
Rattus norvegicus [32] = experiment: Antihyperalgesic activity in Sprague-Dawley rat peripheral mononeuropathy model assessed as ipsilateral paw pressure at 10 mg/kg, po after 45 mins by analgesimeter (36.9 +/- 3.8 g); assay type: functional
Mus musculus [33] = experiment: Effect on spontaneous motility in Swiss albino mouse at 30 mg/kg, po measured over 5 mins by […] test; assay type: ADME, organism-based; details: in vivo; method in brief: as §5

COCCOc1ccc2cnc3c(C#N)cnn3c2c1
inhibition (Bos taurus): 53%

CCOC(=O)c1ncn2c1CN(C)C(=O)c1cc(F)ccc1-2 [FLUMAZENIL]
Time (Mus musculus [1]): 127.5 s

CCOC(=O)c1cnn2c1ncc1ccc(OC)cc12
Ki [2]: 102 nM
inhibition (Bos taurus): > 80%

CCOC(=O)c1cnn2c1ncc1ccccc12
Ki [2]: 529 to 835 nM
inhibition (Bos taurus): > 80%

COc1ccc2cnc3c(C(=O)OCc4ccccc4)cnn3c2c1
Ki [2]: 19 nM
inhibition (Bos taurus): > 80%

CCOC(=O)c1cnn2c1NCc1ccc(OC)cc1-2
Ki [2]: 376 nM
inhibition (Bos taurus): > 80%

O=C(OCc1ccccc1)c1cnn2c1ncc1ccccc12
Ki [2]: 25.9 nM
inhibition (Bos taurus): > 80%

COc1ccc2cnc3c(C(=O)OC(C)C)cnn3c2c1
Ki [2]: 97.4 nM
inhibition (Bos taurus): > 80%

COc1ccc2cnc3c(C#N)cnn3c2c1
Ki [2]: 378 nM
inhibition (Bos taurus): > 80%

COc1ccc2cnc3c(C(=O)OCc4ccccc4OC)cnn3c2c1
Time (Mus musculus [3]): 165.7 s
Activity (Rattus norvegicus [4]): 41.7 g
Time (Mus musculus [5]): 17.3 s
Time (Mus musculus [6]): 11.2 s
Activity (NSC): Non-Toxic
Time (Mus musculus [7]): 133.1 s
Time (Mus musculus [8]): 169.6 s
Activity (Rattus norvegicus [9]): 41.7 g
Activity (Rattus norvegicus [10]): Non-Toxic
Time (Mus musculus [11]): 60.4 s
Time (Mus musculus [12]): 105.6 s
Time (Mus musculus [13]): 13.1 s
Time (Mus musculus [14]): 17.5 s
Activity (Mus musculus [15]): 10%
Activity (Mus musculus [16]): Non-Toxic
Activity (Mus musculus [17]): 10%
Time (Mus musculus [18]): 136.4 s
Time (Mus musculus [19]): 17.5 s
Ki [2]: 0.27 nM
Activity (Mus musculus [20]): Non-Toxic
Activity (Rattus norvegicus [21]): 39.8 g
Activity (Rattus norvegicus [22]): 35.9 g
Time (Mus musculus [23]): 18.4 s
Time (Mus musculus [24]): 15.5 s
Time (Mus musculus [25]): 16.6 s
Activity (Mus musculus [26]): 0%
Activity (Rattus norvegicus [27]): 52.4 g
inhibition (Bos taurus): > 80%
Time (Mus musculus [28]): 17.2 s
Time (Mus musculus [29]): 17.52 s
Time (Mus musculus [30]): 53.1 s
Time (Mus musculus [31]): 16.5 s
Activity (Rattus norvegicus [32]): 36.9 g
Activity (Mus musculus [33]): Non-Toxic

CN1C(=O)CN=C(c2ccccc2)c2cc(Cl)ccc21 [DIAZEPAM]
Time (Mus musculus [8]): 165.6 s
Ki [2]: 12.3 nM
Activity (Mus musculus [26]): 100%

CCOC(=O)c1cnn2c1[nH]c(=O)c1ccc(OC)cc12
inhibition (Bos taurus): 2%

COc1ccc2c(c1)-n1ncc(C(=O)OCc3ccccc3OC)c1NC2
Ki [2]: 16 nM
inhibition (Bos taurus): > 80%

COc1ccc2cnc3c(C(=O)OCc4cccs4)cnn3c2c1
Ki [2]: 16.7 nM
inhibition (Bos taurus): > 80%

COc1ccc2cnc3c(C(=O)OCc4ccco4)cnn3c2c1
Ki [2]: 15.2 nM
inhibition (Bos taurus): > 80%

COc1ccc2c(c1)-n1ncc(C(=O)OCc3ccccc3)c1NC2
Ki [2]: 34 nM
inhibition (Bos taurus): > 80%

COc1ccccc1COC(=O)c1cnn2c1ncc1ccccc12
Ki [2]: 3.16 nM
inhibition (Bos taurus): > 80%

N#Cc1cnn2c1ncc1ccccc12
inhibition (Bos taurus): 27%

O=C(OCc1cccs1)c1cnn2c1ncc1ccccc12
Ki [2]: 13.2 nM
inhibition (Bos taurus): > 80%

Reference: ChEMBL document CHEMBL4028894, “Identification of a New Pyrazolo[1,5-a]quinazoline Ligand Highly Affine to γ-Aminobutyric Type A (GABAA) Receptor Subtype with Anxiolytic-Like and Antihyperalgesic Activity” (J Med Chem, 2017)
